Experimental data collected from several papers.
Compare with care: the assays were run in different laboratories.
PIK3CA Q546K: Phosphatidylinositol 4,5-bisphosphate 3-kinase catalytic subunit alpha isoform (PIK3CA, Homo sapiens, UniProt P42336, Q546K)
PIK3CA C420R: Phosphatidylinositol 4,5-bisphosphate 3-kinase catalytic subunit alpha isoform (PIK3CA, Homo sapiens, UniProt P42336, C420R)
PIK3CA M1043I: Phosphatidylinositol 4,5-bisphosphate 3-kinase catalytic subunit alpha isoform (PIK3CA, Homo sapiens, UniProt P42336, M1043I)
PIK3CA H1047Y: Phosphatidylinositol 4,5-bisphosphate 3-kinase catalytic subunit alpha isoform (PIK3CA, Homo sapiens, UniProt P42336, H1047Y)
PIK3CA E545K: Phosphatidylinositol 4,5-bisphosphate 3-kinase catalytic subunit alpha isoform (PIK3CA, Homo sapiens, UniProt P42336, E545K)
PIK3CA E545A: Phosphatidylinositol 4,5-bisphosphate 3-kinase catalytic subunit alpha isoform (PIK3CA, Homo sapiens, UniProt P42336, E545A)
PIK3CA: Phosphatidylinositol 4,5-bisphosphate 3-kinase catalytic subunit alpha isoform (PIK3CA, Homo sapiens, UniProt P42336)
PIK3CA H1047L: Phosphatidylinositol 4,5-bisphosphate 3-kinase catalytic subunit alpha isoform (PIK3CA, Homo sapiens, UniProt P42336, H1047L)
PIK3CA E542K: Phosphatidylinositol 4,5-bisphosphate 3-kinase catalytic subunit alpha isoform (PIK3CA, Homo sapiens, UniProt P42336, E542K)

C[C@H]1CCN(c2nccc(-c3cnn4ncccc34)n2)C1 — remaining binding (PIK3CA Q546K; binding; 1 µM): 85%
O=C(c1ccc(Nc2ncc(Cl)c(-c3ccc(Cl)s3)n2)cc1)N1CCC(N2CCCC2)CC1 — remaining binding (PIK3CA C420R; binding, competition with immobilised ligand; 1 µM): 100%
CC1CCCN1c1nccc(-c2cnn3ncccc23)n1 (stereo not drawn) — remaining binding (PIK3CA M1043I; binding; 1 µM): 100%
COc1ncc2cc3ccccc3nc2c1C#N — remaining binding (PIK3CA H1047Y; cell-free assay, competition with immobilised ligand; 5 µM): 86%
O=C(NCC1CCOCC1)c1n[nH]cc1NC(=O)c1c(F)cccc1F — remaining binding (PIK3CA H1047Y; binding, competition with immobilised ligand; 1 µM): 100%
CNC(=O)[C@@H]1CC[C@@H](n2c(-c3ccc4cnccc4c3)nc3ccc(C(=O)NCc4cccc(C(N)=O)c4)cc32)C1 — remaining binding (PIK3CA E545K; binding, competition with immobilised ligand; 1 µM): 84%
c1cncc(-c2cccc(Nc3nccc(NC4CCCCC4)n3)c2)c1 — remaining binding (PIK3CA E545A; binding, competition with immobilised ligand; 10 µM): 80%
CN(C)c1nccc(-c2cnn3ncccc23)n1 — remaining binding (PIK3CA; binding; 1 µM): 97%
O=C(NCCCN1CCOCC1)c1ccc(Nc2nccc(-c3cc4ccccc4s3)n2)cc1 — remaining binding (Phosphatidylinositol 4,5-bisphosphate 3-kinase catalytic subunit alpha isoform (PIK3CA, Homo sapiens, UniProt P42336, I800L); binding, competition with immobilised ligand; 1 µM): 13%
C=CC(=O)N1CCC(C(=O)NCC(=O)N2CCN(c3nc(-c4cnc(N)nc4C(F)F)nc(N4CCOCC4)n3)CC2)CC1 — remaining binding (PIK3CA H1047Y; binding, competition with immobilised ligand; 1 µM): 5.9%
CN(C(=O)c1ccccc1)c1cc(N(C)c2ccc3c(c2)CCc2ccc(C(=O)NCCN4CCOCC4)cc2C3=O)ccc1F — remaining binding (PIK3CA C420R; cell-free assay, competition with immobilised ligand; 1 µM): 91%
CCN1CCN(Cc2ccc(C(=O)Nc3ccc(C)c(Oc4ccc5c(c4)CC(=O)N5)c3)cc2C(F)(F)F)CC1 — remaining binding (PIK3CA Q546K; binding, competition with immobilised ligand; 1 µM): 100%
O=C(c1ccc(Nc2nccc(-c3cc4ccccc4s3)n2)cc1)N1CCC(N2CCCC2)CC1 — remaining binding (PIK3CA H1047L; binding, competition with immobilised ligand; 1 µM): 100%
O=C(N[C@H]1CCCCC/C=C\C2C[C@@]2(C(=O)O)NC(=O)[C@@H]2C[C@@H](Oc3ccncc3)CN2C1=O)OC1CCCC1 (stereo partly drawn) — remaining binding (PIK3CA E542K; binding, competition with immobilised ligand; 1 µM): 96%
Cc1cnc(Nc2ccc(C(=O)N3CCC(N4CCCC4)CC3)cc2)nc1-c1cc2ccccc2s1 — remaining binding (PIK3CA H1047L; binding, competition with immobilised ligand; 1 µM): 97%
O=C(Nc1c[nH]nc1C(=O)NC1CCNCC1)c1cc(F)cc(F)c1 — remaining binding (PIK3CA H1047L; binding, competition with immobilised ligand; 1 µM): 87%
CCC(=O)N[C@H]1CC[C@@H](C(=O)N(C)c2ccc(-c3nc4ccccc4o3)cc2)C1 — remaining binding (PIK3CA E545K; cell-free assay, competition with immobilised ligand; 1 µM): 74%
COc1cnc(Nc2cccc(S(N)(=O)=O)c2)nc1N1CCN(c2ccccc2)C(=O)C1 — remaining binding (PIK3CA H1047L; binding, competition with immobilised ligand; 1 µM): 90%
N[C@H]1CCN(c2nccc(-c3cnn4ncccc34)n2)C1 — remaining binding (PIK3CA; binding; 1 µM): 100%
CO[C@@H](C)c1c(Nc2ccc([C@@H](N(C)C(=O)C3CCS(=O)(=O)CC3)C(F)(F)F)cc2)cnc2cc(Cl)nn12 — remaining binding (PIK3CA H1047L; cell-free assay, competition with immobilised ligand; 1 µM): 98%
F[C@@H]1CCN(c2nccc(-c3cnn4ncccc34)n2)C1 — remaining binding (PIK3CA E545A; binding; 1 µM): 92%
CCS(=O)(=O)c1cc2cc(C[C@](O)(CC(C)(C)c3ccc(F)cc3C(N)=O)C(F)(F)F)[nH]c2cn1 — remaining binding (PIK3CA H1047L; cell-free assay, competition with immobilised ligand; 1 µM): 96%
C[C@@H](c1ccc(-n2cnc3c(N)ncnc32)cc1)N1CCc2nn(C)c(Cc3ccccc3)c2C1=O — remaining binding (PIK3CA E545A; binding, competition with immobilised ligand; 0.1 µM): 100%
Cc1c(C(=O)O)cc(-c2ccc(C3CCNCC3)cc2)c2ccc(-c3ccc(C(F)(F)F)cc3)cc12 — remaining binding (PIK3CA M1043I; cell-free assay, competition with immobilised ligand; 1 µM): 100%
Cc1cnn2ncc(-c3ccnc(N(C)C)n3)c2c1 — remaining binding (PIK3CA H1047Y; binding; 1 µM): 98%
COc1cnc(Nc2cccc(S(N)(=O)=O)c2)nc1N1CCN(c2ccccc2)CC1 — remaining binding (PIK3CA E545A; binding, competition with immobilised ligand; 1 µM): 100%
O=S(=O)(NC1CCC(c2cc(F)ccc2F)(S(=O)(=O)c2ccc(Cl)cc2)CC1)C(F)(F)F (stereo not drawn) — remaining binding (PIK3CA E542K; cell-free assay, competition with immobilised ligand; 1 µM): 100%
O=C(NCCCN1CCOCC1)c1ccc(Nc2ncc(Cl)c(-c3ccc(Cl)s3)n2)cc1 — remaining binding (PIK3CA E542K; binding, competition with immobilised ligand; 1 µM): 100%
O=C(Nc1cccnn1)N1CC(C/C=C/c2cncc(Oc3ccc(C(F)(F)F)cn3)n2)C1 — remaining binding (PIK3CA C420R; cell-free assay, competition with immobilised ligand; 1 µM): 66%
Nc1ncc2c(n1)-c1c([nH]c3ccc(C#CC4CC4)cc13)CCCC2 — remaining binding (PIK3CA M1043I; binding, competition with immobilised ligand; 1 µM): 62%
